# Assay results collected from several papers.
# Protocols differ between the studies behind these lines.
Compound,system,conditions,endpoint,value
CC(C)(Nc1nc(-c2ccccn2)nc2ccccc12)c1ccccn1,"female BALB/c mouse, plasma","intravenous, 1 mg/kg",MRT(0-t),1.2 h
COc1nc(-c2cc(C)c(N[C@@H](C)c3c(F)cc(F)cc3F)nn2)ccc1-n1cnc(C)c1,"male CD-1 mouse, plasma","intravenous, 1 mg/kg, single dose",MRT(0-t),3.3 h
CCc1cc(OC)c2nccc(N3CCc4c(cc(Cn5ccnc5)cc4-c4cn(C)nc4C(F)(F)F)C3=O)c2c1,"male CD-1 mouse, plasma","oral, 50 mg/kg",MRT(0-inf),2.5 h
Cc1cc(NC(=O)c2cccc3cc(-c4cccc5[nH]nc(N)c45)ccc23)ccc1F,"male CD-1 mouse, brain","oral, 10 mg/kg",MRT(0-inf),3.74 h
c1ccc(-c2nc(N3CCC(c4ccccn4)C3)c3ccccc3n2)nc1 (stereo not drawn),"female BALB/c mouse, plasma","oral, 50 mg/kg",MRT(0-inf),5.7 h
CNC(=O)c1cc(OC)cc2c(N3CCc4c(cc(Cn5ccnc5)cc4-c4cn(C)nc4C(F)(F)F)C3=O)ccnc12,"male CD-1 mouse, plasma","oral, 50 mg/kg",MRT(0-inf),2 h
COc1nc(-c2cc(C)c(N[C@@H](C)c3cc(F)cc(F)c3)nn2)ccc1-n1cnc(C)c1,"male CD-1 mouse, plasma","oral, 5 mg/kg, single dose",MRT(0-t),5.4 h
CC1(C)CC[C@]2(C(=O)O)CC[C@]3(C)C(=CC[C@@H]4[C@@]5(C)C[C@@H](O)[C@H](OC(=O)/C=C/c6ccc(O)cc6)C(C)(C)[C@@H]5CC[C@]43C)[C@@H]2C1 (relative stereo),"mouse, plasma","intraperitoneal, 85 µmol/kg, single dose",MRT(0-inf),11.9 h
CCc1cc(C(=O)NC)c2nccc(N3CCc4c(cc(Cn5ccnc5)cc4-c4cn(C)nc4C(F)(F)F)C3=O)c2c1,"male CD-1 mouse, plasma","oral, 50 mg/kg",MRT(0-inf),3.1 h
